Assay results from publication PMC2861555 (International journal of radiation biology, 2009).
Read-outs that look alike come from different tables or passages of the source. Marks after values point to notes of the source that are not given here.

Columns and labels:
rats = conditions: rats; ref Bergeron et al., 1993; cited from earlier work
[1] = assay type: in vivo, rat; conditions: for Bile/Urine (%): bile share of U excretion / Bile/Urine (%): urine share of U excretion / % Administered Dose Excreted: 24 h; for Reduction (%) of renal uranium vs control / reduction of bone actinide content vs control: 24 h post-metal; for % Administered Dose Excreted: bile + urine; for Renal Conc.: kidneys removed 24 h post-metal; for Kidney U Conc. / Liver U Conc. / Lung U Conc. / Spleen U Conc. / Bone (femur) U Conc.: tissue 24 h post-metal; for Bone (femur) U Conc.: bone + bone marrow; for reduction of bone actinide content vs control: femur
[2] = Multiple dose chelator administration in non-bile duct-cannulated; assay type: in vivo, rat; conditions: for % Administered Dose Excreted / Total U Excretion: urine + feces
How it was run: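 Intact rats got uranyl acetate 1 mg U kg−1 s.c. (left flank), then test compound or DTPA 300 µmol kg−1 s.c. (right flank) immediately and at 24-h intervals (4 doses). Rats were caged singly with chow and water ad libitum. Urine and feces were collected every 24 h. Kidneys and other tissues were taken 24 h after the last dose. Uranium was measured by ICP-MS in triplicate; data are mean ± SEM.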

[3] = 24 h after last of 4 daily s.c. doses of 300 µmol kg^−1
[4] = Day 1, 300 µmol kg^−1 s.c. daily x 4
[5] = Day 2, 300 µmol kg^−1 s.c. daily x 4
[6] = Day 3, 300 µmol kg^−1 s.c. daily x 4
[7] = Day 4, 300 µmol kg^−1 s.c. daily x 4

| Compound | Bile/Urine (%): bile share of U excretion ([1]; single dose 150 µmol kg^−1 SC) | Bile/Urine (%): urine share of U excretion ([1]; single dose 150 µmol kg^−1 SC) | Reduction (%) of renal uranium vs control ([1]; single dose 150 µmol kg^−1 SC) | % Administered Dose Excreted ([1]; single dose 150 µmol kg^−1 SC) | Renal Conc. ([1]; single dose 150 µmol kg^−1 SC) | Kidney U Conc. ([1]; single dose 150 µmol kg^−1 SC) | Liver U Conc. ([1]; single dose 150 µmol kg^−1 SC) | Lung U Conc. ([1]; single dose 150 µmol kg^−1 SC) | Spleen U Conc. ([1]; single dose 150 µmol kg^−1 SC) | Bone (femur) U Conc. ([1]; single dose 150 µmol kg^−1 SC) | Bile/Urine (%): bile share of U excretion ([1]; single dose 300 µmol kg^−1 PO) | Bile/Urine (%): urine share of U excretion ([1]; single dose 300 µmol kg^−1 PO) | Reduction (%) of renal uranium vs control ([1]; single dose 300 µmol kg^−1 PO) | % Administered Dose Excreted ([1]; single dose 300 µmol kg^−1 PO) | Renal Conc. ([1]; single dose 300 µmol kg^−1 PO) | Kidney U Conc. ([1]; single dose 300 µmol kg^−1 PO) | Liver U Conc. ([1]; single dose 300 µmol kg^−1 PO) | Lung U Conc. ([1]; single dose 300 µmol kg^−1 PO) | Spleen U Conc. ([1]; single dose 300 µmol kg^−1 PO) | Bone (femur) U Conc. ([1]; single dose 300 µmol kg^−1 PO) | also measured |
| --- | --- | --- | --- | --- | --- | --- | --- | --- | --- | --- | --- | --- | --- | --- | --- | --- | --- | --- | --- | --- | --- |
| C[C@]1(C(=O)O)CSC(c2ncccc2O)=N1 [DFT, (S)-4,5-dihydro-2-(3-hydroxy-2-pyridinyl)-4-methyl-4-thiazolecarboxylic acid, reference compound] |  |  |  |  |  |  |  |  |  |  |  |  |  |  |  |  |  |  |  |  | nephrotoxicity (rats): severe nephrotoxicity |
| COc1ccc(C2=N[C@@H](C(=O)O)CS2)c(O)c1 [compound 3, (S)-2-(2-hydroxy-4-methoxyphenyl)-4,5-dihydro-4-thiazolecarboxylic acid] | 37% | 63% | 40% | 23.8% | 51 ± 22 ^b µg g^−1 | 51 ± 22 ^b µg g^−1 | 9.0 ± 4.0 ^c µg g^−1 | 0.32 ± 0.09 ^c µg g^−1 | 0.48 ± 0.09 ^c µg g^−1 | 4.1 ± 1.6 µg/g | 85% | 15% | 73% | 26.0% | 23 ± 11 ^b µg g^−1 | 23 ± 11 ^b µg g^−1 | 2.5 ± 0.8 ^c µg g^−1 | 0.28 ± 0.10 ^c µg g^−1 | 0.29 ± 0.07 ^c µg g^−1 | 3.1 ± 1.3 µg/g | Bile/Urine (%): bile share of U excretion ([1]; single dose 300 µmol kg^−1 SC): 77%; Bile/Urine (%): urine share of U excretion ([1]; single dose 300 µmol kg^−1 SC): 23%; Reduction (%) of renal uranium vs control ([1]; single dose 300 µmol kg^−1 SC): 60%; % Administered Dose Excreted ([1]; single dose 300 µmol kg^−1 SC): 32.7%; Renal Conc. ([1]; single dose 300 µmol kg^−1 SC): 34 ± 5 ^b µg g^−1; Kidney U Conc. ([1]; single dose 300 µmol kg^−1 SC): 34 ± 5 ^b µg g^−1; Liver U Conc. ([1]; single dose 300 µmol kg^−1 SC): 6.6 ± 1.2 ^c µg g^−1; Lung U Conc. ([1]; single dose 300 µmol kg^−1 SC): 0.32 ± 0.02 ^c µg g^−1; Spleen U Conc. ([1]; single dose 300 µmol kg^−1 SC): 0.39 ± 0.07 ^c µg g^−1; Bone (femur) U Conc. ([1]; single dose 300 µmol kg^−1 SC): 3.0 ± 1.5 µg/g |
| O=C(O)CN(CCN(CC(=O)O)CC(=O)O)CCN(CC(=O)O)CC(=O)O [DTPA, Diethylenetriaminepentaacetic acid, reference compound] | 2% | 98% | 44% | 27.6% | 47 ± 9 ^b µg g^−1 | 47 ± 9 ^b µg g^−1 | 0.1 ± 0.0 ^b µg g^−1 | 0.07 ± 0.01 ^b µg g^−1 | 0.15 ± 0.05 ^b µg g^−1 | 3.1 ± 1.1 µg/g | 0% | 100% | 36% | 21.2% | 54 ± 11 ^b µg g^−1 | 54 ± 11 ^b µg g^−1 | 0.2 ± 0.0 µg/g | 0.10 ± 0.02 ^b µg g^−1 | 0.13 ± 0.03 ^b µg g^−1 | 4.3 ± 1.3 µg/g | renal share of actinide excretion ([1]; route of actinide excretion, dose and route of chelator not stated at this place): 100%; Reduction (%) of renal uranium vs control [2, 3]: 39%; Renal Conc. [2, 3]: 19 ± 2 ^c µg g^−1; Fecal U Excretion [2, 4]: 30 ± 19 µg/kg; Urine U Excretion ([2]; Day 1, 300 µmol kg^−1 s.c. daily x 4, first dose immediately post-U): 380 ± 55 µg/kg; % Administered Dose Excreted [2, 4]: 41.0%; Total U Excretion [2, 4]: 410 ± 56 µg/kg; Fecal U Excretion [2, 5]: 13 ± 9 µg/kg; Urine U Excretion [2, 5]: 43 ± 11 µg/kg; % Administered Dose Excreted [2, 5]: 5.6%; Total U Excretion [2, 5]: 56 ± 16 ^c µg kg^−1; Fecal U Excretion [2, 6]: 13 ± 5 µg/kg; Urine U Excretion [2, 6]: 29 ± 6 µg/kg; % Administered Dose Excreted [2, 6]: 4.2%; Total U Excretion [2, 6]: 42 ± 5 µg/kg; Fecal U Excretion [2, 7]: 9 ± 5 µg/kg; Urine U Excretion [2, 7]: 14 ± 3 µg/kg; % Administered Dose Excreted [2, 7]: 2.3%; Total U Excretion [2, 7]: 23 ± 3 µg/kg; administered dose of uranium excreted at the end of four days (urine + feces) ([2]; cumulative over 4 days, 300 µmol kg^−1 s.c. daily x 4): 53% |
| COc1ccc(C2=N[C@@](C)(C(=O)O)CS2)c(O)c1 [compound 7, (S)-4'-(CH3O)-DADFT] | 62% | 38% | 77% | 24.8% | 19 ± 4 ^b µg g^−1 | 19 ± 4 ^b µg g^−1 | 11.3 ± 3.2 µg/g | 0.28 ± 0.04 ^c µg g^−1 | 0.39 ± 0.08 ^c µg g^−1 | 2.9 ± 0.9 µg/g | 89% | 11% | 94% | 26.5% | 5 ± 3 ^b µg g^−1 | 5 ± 3 ^b µg g^−1 | 5.1 ± 1.7 ^c µg g^−1 | 0.30 ± 0.10 ^c µg g^−1 | 0.49 ± 0.44 µg/g | 1.7 ± 0.9 ^b µg g^−1 | Liver U Conc. ([1]; single dose 150 µmol kg^−1 SC, listed as C00017): 11.3 ± 3.2 ^c µg g^−1; Bile/Urine (%): bile share of U excretion ([1]; single dose 300 µmol kg^−1 SC): 92%; Bile/Urine (%): urine share of U excretion ([1]; single dose 300 µmol kg^−1 SC): 8%; Reduction (%) of renal uranium vs control ([1]; single dose 300 µmol kg^−1 SC): 90%; % Administered Dose Excreted ([1]; single dose 300 µmol kg^−1 SC): 33.9%; Renal Conc. ([1]; single dose 300 µmol kg^−1 SC): 8 ± 2 ^b µg g^−1; Kidney U Conc. ([1]; single dose 300 µmol kg^−1 SC): 8 ± 2 ^b µg g^−1; Liver U Conc. ([1]; single dose 300 µmol kg^−1 SC): 8.1 ± 2.4 ^c µg g^−1; Lung U Conc. ([1]; single dose 300 µmol kg^−1 SC): 0.61 ± 0.13 ^c µg g^−1; Spleen U Conc. ([1]; single dose 300 µmol kg^−1 SC): 0.67 ± 0.18 ^c µg g^−1; Bone (femur) U Conc. ([1]; single dose 300 µmol kg^−1 SC): 1.8 ± 0.6 ^b µg g^−1; reduction of bone actinide content vs control ([1]; single dose 300 µmol kg^−1 p.o.): ≥ 50%; reduction of bone actinide content vs control ([1]; single dose 300 µmol kg^−1 s.c.): ≥ 50% |
